Assay results published in article PMC6634314 (Cell chemical biology, 2019).

How the values were obtained:
INSR = assay: MIB washout assay; assay type: binding, Human; conditions: H23 cells, 1 μM 4h, MIB pulldown ratio SM1-71/SM1-71-R
MAP2K6 = MAP2K6 (Homo sapiens, UniProt P52564); assay: mass shift assay; assay type: binding; conditions: incubated 4 and 24h
Outline: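 Kinase protein at 0.12 mM in 10 mM HEPES pH 7.5, 500 mM NaCl, incubated with 0.2 mM test compound at 4°C for 4 h and 24 h. Samples were diluted in 0.1% formic acid and desalted on a C3 pre-column. ESI-TOF was run in positive mode at 120 V, and intact mass was obtained by deconvolution to detect the adduct.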

SRC = SRC (Homo sapiens, UniProt P12931); assay: MIB dose-dependent kinase inhibition assay; assay type: binding; conditions: read-out: IC50 in the MIB assay, H23 cell lysate, overnight 4°C
Sequence of SRC (P12931 whole entry): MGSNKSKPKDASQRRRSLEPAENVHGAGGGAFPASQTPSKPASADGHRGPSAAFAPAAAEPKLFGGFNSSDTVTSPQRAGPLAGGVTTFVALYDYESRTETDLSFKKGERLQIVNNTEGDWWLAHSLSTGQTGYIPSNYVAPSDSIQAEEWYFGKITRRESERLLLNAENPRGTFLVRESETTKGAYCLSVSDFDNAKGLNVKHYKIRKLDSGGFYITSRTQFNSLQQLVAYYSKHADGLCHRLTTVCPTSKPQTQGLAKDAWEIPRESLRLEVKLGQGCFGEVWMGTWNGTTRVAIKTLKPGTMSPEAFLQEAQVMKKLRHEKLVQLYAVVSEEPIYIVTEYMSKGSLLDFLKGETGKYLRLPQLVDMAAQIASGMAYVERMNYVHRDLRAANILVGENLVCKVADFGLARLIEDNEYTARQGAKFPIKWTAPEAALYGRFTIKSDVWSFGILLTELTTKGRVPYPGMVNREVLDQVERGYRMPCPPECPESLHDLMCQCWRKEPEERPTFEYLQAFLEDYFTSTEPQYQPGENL

Sequence of MAP2K6 (P52564 whole entry, species assumed): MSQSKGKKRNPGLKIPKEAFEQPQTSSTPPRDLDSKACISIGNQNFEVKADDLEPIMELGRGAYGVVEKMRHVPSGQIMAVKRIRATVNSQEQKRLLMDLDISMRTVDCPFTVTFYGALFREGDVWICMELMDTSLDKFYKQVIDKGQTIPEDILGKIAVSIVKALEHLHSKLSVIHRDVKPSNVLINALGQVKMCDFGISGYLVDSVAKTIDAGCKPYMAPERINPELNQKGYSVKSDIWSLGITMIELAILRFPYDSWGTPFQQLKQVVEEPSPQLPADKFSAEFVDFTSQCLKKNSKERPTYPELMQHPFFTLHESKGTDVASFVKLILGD

With `C=CC(=O)Nc1ccccc1Nc1nc(Nc2ccc(N3CCN(C)CC3)cc2)ncc1Cl` [SM1-71] as the compound, how does the BI-0h (INSR; 0h post-washout) read?
The BI-0h was 0.52.

And the BI-6h (INSR; 6h post-washout)?
The BI-6h was 0.76.

And the “covalent adduct formation (mass shift)” value (MAP2K6)?
Its value is “formed covalent adducts”.

What about the IC50 (SRC) of the same compound?
The IC50 was < 10 nM.
